The record followed here is ChEMBL document CHEMBL1765010, “Reversible competitive α-ketoheterocycle inhibitors of fatty acid amide hydrolase containing additional conformational constraints in the acyl side chain: orally active, long-acting analgesics” (J Med Chem, 2011).

For experiment [1], the target named is T1, Fatty-acid amide hydrolase 1 (Rattus norvegicus, UniProt P97612).
T1 sequence (P97612 whole entry): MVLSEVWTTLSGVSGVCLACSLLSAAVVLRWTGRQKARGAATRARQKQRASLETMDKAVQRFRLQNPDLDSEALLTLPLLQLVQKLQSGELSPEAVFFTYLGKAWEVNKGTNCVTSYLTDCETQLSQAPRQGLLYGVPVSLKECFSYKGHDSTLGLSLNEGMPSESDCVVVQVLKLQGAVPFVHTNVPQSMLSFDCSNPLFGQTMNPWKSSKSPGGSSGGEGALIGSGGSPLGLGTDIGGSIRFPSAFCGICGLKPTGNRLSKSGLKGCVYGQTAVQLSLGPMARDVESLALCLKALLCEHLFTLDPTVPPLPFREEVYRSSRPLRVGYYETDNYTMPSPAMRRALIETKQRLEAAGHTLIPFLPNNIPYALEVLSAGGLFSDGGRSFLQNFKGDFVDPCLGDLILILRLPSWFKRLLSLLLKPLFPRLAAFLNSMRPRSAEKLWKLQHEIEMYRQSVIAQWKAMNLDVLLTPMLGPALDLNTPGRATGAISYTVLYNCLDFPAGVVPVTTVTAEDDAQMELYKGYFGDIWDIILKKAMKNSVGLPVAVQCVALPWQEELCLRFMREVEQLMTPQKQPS
Description: Inhibition of rat FAAH expressed in E. coli assessed as [14C]-labeled oleamide to oleic acid conversion.

Experiment [2] in a line: Inhibition of full-length human FAAH expressed in COS-7 cells assessed as [14C]-labeled oleamide to oleic acid conversion. The format is cell-based. The gist of the method: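 Substrate 20 μM 14C-oleamide; three inhibitor concentrations. Reaction stopped in 0.1 N HCl at three time points, extracted with EtOAc and read by TLC.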
Experiment [3] deals with Mus musculus. Description: Inhibition of FAAH in C57Bl/6J mouse brain assessed as increase of anandamide level at 30 mg/kg, ip after 1 hr relative to control. The format is functional. As to conditions: route intraperitoneal. The method, boiled down: (§1)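 Male C57Bl/6J mice (<6 months, 20–28 g) dosed i.p. at 30 mg/kg in 18:1:1 saline:ethanol:emulphor emulsion; brains taken 1 h later. One mouse in the initial screen, 3 per group in the follow-up. Brain homogenized in CHCl3:MeOH:Tris pH 8.0 with deuterated lipid standards; organic extract quantified by reverse-phase C18 LC-ESI-MS/MS against vehicle controls.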

Experiment [4] deals with Mus musculus. Description: Inhibition of FAAH in C57Bl/6J mouse brain assessed as increase of N-palmitoyl ethanolamine level at 30 mg/kg, ip after 1 hr relative to control. As to conditions: route intraperitoneal. The format is functional. The gist of the method:
as §1

Experiment [5] relates to Mus musculus. Kind of experiment: Inhibition of FAAH in C57Bl/6J mouse brain assessed as increase of 2-arachidonoylglycerol level at 30 mg/kg, ip after 1 hr relative to control. In kind it is functional. As to conditions: route intraperitoneal. The gist of the method: as §1
The test system of experiment [6] is Mus musculus. Description: Inhibition of FAAH in C57Bl/6J mouse brain assessed as increase of arachidonic acid level at 30 mg/kg, ip after 1 hr relative to control. The format is functional. As to conditions: route intraperitoneal. The method, boiled down:
as §1

Each structure is given as a SMILES string. A value given as a limit tells only on which side of the number the result lay.

Usually Ki stands for the equilibrium dissociation constant of an inhibitor or competing ligand from its target. For the compound `O=C(O)c1cccc(-c2cnc(C(=O)[C@H]3Cc4ccc(OCc5ccccc5)cc4C3)o2)n1`, the Ki in experiment [1] worked out at 51 nM.
On to `O=C(c1ncc(-c2ccccn2)o1)[C@H]1Cc2ccc(Oc3ccccc3)cc2C1`, for which the Ki in experiment [1] came out at 2.1 nM.
The same measure, in the same setting: then `O=C(O)c1cccc(-c2cnc(C(=O)[C@@H]3CCc4cc(OCc5ccccc5)ccc4C3)o2)n1`, with 740 nM; and `O=C(c1ncco1)[C@H]1CCc2cc(OCc3ccccc3)ccc2C1`, with 6.1 nM.
Take `O=C(c1ncco1)C1Cc2ccc(OCc3ccccc3)cc2C1` (racemic): in experiment [2], the Ki is over 24 nM.
Regarding `COC(=O)c1cccc(-c2cnc(C(=O)[C@@H]3Cc4ccc(Oc5ccccc5)cc4C3)o2)n1`, the Ki in experiment [1] came out at 790 nM.
Consider `O=C(O)c1cccc(-c2cnc(C(=O)[C@@H]3CCc4cc(-c5ccccc5)ccc4C3)o2)n1`, for which the Ki in experiment [1] amounted to 500 nM.
As for `O=C(c1ncco1)[C@H]1CCc2ccccc2C1`, the Ki in experiment [1] amounted to 5100 nM.
`O=C(c1ncc(I)o1)[C@@H]1CCc2cc(OCc3ccccc3)ccc2C1`: the Ki in experiment [1] came to 700 nM.
For the compound `COC(=O)c1nnc(C(=O)[C@H]2CCc3cc(Oc4ccccc4)ccc3C2)o1`, the Ki in experiment [1] stood at 1.5 nM.
The same measure, in the same setting: then `O=C(c1ncc(-c2ccccn2)o1)[C@H]1Cc2ccc(OCc3ccccc3)cc2C1`, with 1.4 nM; and `O=C(c1ncc(-c2ccccn2)o1)[C@@H]1CCc2cc(-c3ccccc3)ccc2C1`, with 240 nM; and `O=C(c1nnc(-c2ccccn2)o1)[C@H]1CCc2cc(Oc3ccccc3)ccc2C1`, with 1 nM.
Same read-out and setting: then `COC(=O)c1cnc(C(=O)[C@H]2CCc3cc(OCc4ccccc4)ccc3C2)o1`, with 2.9 nM; and `O=C(c1ncco1)[C@H]1Cc2ccc(Oc3ccccc3)cc2C1`, with 10 nM.
With `O=C(c1ncc(-c2ccccn2)o1)[C@@H]1Cc2ccc(Oc3ccccc3)cc2C1`, the Ki in experiment [1] amounted to 42 nM.
As for `COC(=O)c1cccc(-c2cnc(C(=O)C3Cc4ccc(-c5ccccc5)cc4C3)o2)n1` (racemic), the inhibitory constant (Ki) in experiment [1] is 6.2 nM.
Still for that read-out and setting: then `COC(=O)c1nnc(C(=O)[C@@H]2CCc3cc(Oc4ccccc4)ccc3C2)o1`, with 1.6 nM.
As for `COC(=O)c1cccc(-c2cnc(C(=O)C3Cc4ccc(OCc5ccccc5)cc4C3)o2)n1` (racemic), in experiment [2], the inhibitory constant (Ki) was over 10000 nM.
Consider `O=C(c1ncco1)[C@H]1Cc2ccc(-c3ccccc3)cc2C1`, for which the inhibition constant Ki in experiment [1] amounted to 27 nM.
On the same count and under the same terms, then `N#Cc1cnc(C(=O)[C@@H]2CCc3cc(OCc4ccccc4)ccc3C2)o1`, with 120 nM; and `COC(=O)c1cnc(C(=O)[C@@H]2CCc3cc(OCc4ccccc4)ccc3C2)o1`, with 53 nM.
Still for that read-out and setting: then `COC(=O)c1cccc(-c2cnc(C(=O)[C@@H]3CCc4cc(-c5ccccc5)ccc4C3)o2)n1`, with 700 nM.
`O=C(c1ncc(-c2ccccn2)o1)[C@H]1CCc2ccccc2C1`: the Ki in experiment [1] came out at 430 nM.
Same read-out and setting: then `O=C(c1ncco1)[C@@H]1Cc2ccc(Oc3ccccc3)cc2C1`, with 200 nM.
Still for that read-out and setting: then `O=C(O)c1cccc(-c2cnc(C(=O)[C@H]3CCc4cc(OCc5ccccc5)ccc4C3)o2)n1`, with 34 nM; and `O=C(c1ncco1)[C@@H]1CCc2cc(Oc3ccccc3)ccc2C1`, with 410 nM; and `O=C(c1ncco1)[C@H]1CCc2cc(-c3ccccc3)ccc2C1`, with 57 nM.
Regarding `O=C(c1ncc(I)o1)[C@H]1CCc2cc(OCc3ccccc3)ccc2C1`, the Ki in experiment [1] was found to be 4.1 nM.
Turning to `N#Cc1cnc(C(=O)[C@@H]2CCc3cc(-c4ccccc4)ccc3C2)o1`, in experiment [1], the Ki was found to be 62 nM.
Same read-out and setting: then `COC(=O)c1cccc(-c2cnc(C(=O)[C@H]3CCc4cc(-c5ccccc5)ccc4C3)o2)n1`, with 27 nM; and `O=C(c1ncc(-c2ccccn2)o1)[C@H]1CCc2cc(OCc3ccccc3)ccc2C1`, with 3.2 nM.
Take `O=C(c1ncco1)C1CCc2cc(OCc3ccccc3)ccc2C1` (racemic): the Ki in experiment [2] was over 10000 nM.
For the compound `COC(=O)c1cccc(-c2cnc(C(=O)[C@H]3CCc4cc(Oc5ccccc5)ccc4C3)o2)n1`, in experiment [1], the Ki came to 2.2 nM.
Regarding `COC(=O)c1cccc(-c2cnc(C(=O)[C@@H]3Cc4ccc(OCc5ccccc5)cc4C3)o2)n1`, the Ki in experiment [1] was 130 nM.
Same read-out and setting: then `COC(=O)c1cnc(C(=O)[C@H]2CCc3cc(Oc4ccccc4)ccc3C2)o1`, with 5.4 nM.
Still for that read-out and setting: then `O=C(c1ncco1)[C@@H]1Cc2ccc(-c3ccccc3)cc2C1`, with 140 nM; and `O=C(O)c1cccc(-c2cnc(C(=O)[C@@H]3CCc4cc(Oc5ccccc5)ccc4C3)o2)n1`, with 220 nM.
Same read-out and setting: then `O=C(c1nnco1)[C@@H]1CCc2cc(Oc3ccccc3)ccc2C1`, with 1.4 nM.
For the compound `O=C(c1ncc(-c2ccccn2)o1)[C@@H]1Cc2ccc(-c3ccccc3)cc2C1`, the Ki in experiment [1] was 600 nM.
On the same count and under the same terms, then `O=C(c1ncc(-c2ccccn2)o1)[C@H]1CCc2cc(-c3ccccc3)ccc2C1`, with 7.2 nM.
The same measure, in the same setting: then `N#Cc1cnc(C(=O)[C@H]2CCc3cc(Oc4ccccc4)ccc3C2)o1`, with 1.3 nM.
In the case of `COC(=O)c1cccc(-c2cnc(C(=O)[C@@H]3CCc4cc(OCc5ccccc5)ccc4C3)o2)n1`, the Ki in experiment [1] is 4500 nM.
On to `O=C(c1ncc(-c2ccccn2)o1)[C@@H]1CCc2ccccc2C1`, for which the Ki in experiment [1] was 3200 nM.
Same read-out and setting: then `O=C(c1ncc(-c2ccccn2)o1)[C@H]1Cc2ccc(-c3ccccc3)cc2C1`, with 1.9 nM; and `O=C(O)c1cccc(-c2cnc(C(=O)[C@@H]3Cc4ccc(Oc5ccccc5)cc4C3)o2)n1`, with 550 nM; and `COC(=O)c1cccc(-c2cnc(C(=O)[C@H]3Cc4ccc(OCc5ccccc5)cc4C3)o2)n1`, with 5.8 nM.
Consider `N#Cc1cnc(C(=O)[C@H]2CCc3cc(-c4ccccc4)ccc3C2)o1`, for which the Ki in experiment [1] amounted to 3.4 nM.
Consider `O=C(c1ncc(-c2ccccn2)o1)[C@@H]1Cc2ccc(OCc3ccccc3)cc2C1`, for which, in experiment [1], the inhibitory constant (Ki) was 110 nM.
Turning to `O=C(c1ncc(-c2ccccn2)o1)[C@@H]1CCc2cc(Oc3ccccc3)ccc2C1`, in experiment [1], the inhibition constant (Ki) was determined as 290 nM.
Still for that read-out and setting: then `COC(=O)c1cccc(-c2cnc(C(=O)[C@H]3CCc4cc(OCc5ccccc5)ccc4C3)o2)n1`, with 18 nM.
On to `O=C(c1nnco1)[C@H]1CCc2cc(Oc3ccccc3)ccc2C1`, for which the Ki in experiment [1] came to 0.5 nM.
On the same count and under the same terms, then `O=C(O)c1cccc(-c2cnc(C(=O)[C@H]3Cc4ccc(Oc5ccccc5)cc4C3)o2)n1`, with 71 nM; and `N#Cc1cnc(C(=O)[C@H]2CCc3cc(OCc4ccccc4)ccc3C2)o1`, with 3.2 nM; and `COC(=O)c1cnc(C(=O)[C@@H]2CCc3cc(-c4ccccc4)ccc3C2)o1`, with 1400 nM.
As for `O=C(c1ncc(-c2ccccn2)o1)C1Cc2ccc(Oc3ccccc3)cc2C1` (stereo not given), the “fold change (FC)” value is 3 in experiment [3], 7.4 in experiment [4], 0.8 in experiment [5] and 0.9 in experiment [6].
Take `COC(=O)c1cnc(C(=O)[C@H]2CCc3cc(-c4ccccc4)ccc3C2)o1`: the inhibition constant (Ki) in experiment [1] is 55 nM.
On the same count and under the same terms, then `O=C(c1ncc(-c2ccccn2)o1)[C@@H]1CCc2cc(OCc3ccccc3)ccc2C1`, with 300 nM; and `O=C(O)c1cccc(-c2cnc(C(=O)[C@H]3CCc4cc(-c5ccccc5)ccc4C3)o2)n1`, with 39 nM; and `O=C(O)c1cccc(-c2cnc(C(=O)C3Cc4ccc(-c5ccccc5)cc4C3)o2)n1` (racemic), with 57 nM.
Consider `O=C(O)c1cccc(-c2cnc(C(=O)[C@@H]3Cc4ccc(OCc5ccccc5)cc4C3)o2)n1`, for which the Ki in experiment [1] came to 660 nM.
With `COC(=O)c1cccc(-c2cnc(C(=O)[C@@H]3CCc4cc(Oc5ccccc5)ccc4C3)o2)n1`, the inhibitory constant (Ki) in experiment [1] was determined as 870 nM.
Consider `O=C(c1nnc(-c2ccccn2)o1)[C@@H]1CCc2cc(Oc3ccccc3)ccc2C1`, for which the Ki in experiment [1] came out at 6.3 nM.
For `N#Cc1cnc(C(=O)[C@@H]2CCc3cc(Oc4ccccc4)ccc3C2)o1`, the Ki in experiment [1] was 54 nM.
On to `O=C(c1ncco1)[C@@H]1CCc2cc(-c3ccccc3)ccc2C1`, for which the inhibition constant Ki in experiment [1] is 460 nM.
As for `O=C(c1ncco1)[C@@H]1CCc2ccccc2C1`, the Ki in experiment [1] turned out to be 12000 nM.
Same read-out and setting: then `COC(=O)c1cccc(-c2cnc(C(=O)[C@H]3Cc4ccc(Oc5ccccc5)cc4C3)o2)n1`, with 98 nM.
For the compound `O=C(c1ncco1)[C@H]1CCc2cc(Oc3ccccc3)ccc2C1`, the Ki in experiment [1] was found to be 2.2 nM.
Regarding `COC(=O)c1cccc(-c2cnc(C(=O)C3CCc4cc(OCc5ccccc5)ccc4C3)o2)n1` (racemic), the Ki in experiment [2] was over 10000 nM.
Turning to `O=C(c1ncco1)[C@@H]1CCc2cc(OCc3ccccc3)ccc2C1`, the Ki in experiment [1] was 87 nM.
Still for that read-out and setting: then `O=C(c1ncc(I)o1)C1CCc2cc(OCc3ccccc3)ccc2C1` (racemic), with 8 nM; and `COC(=O)c1cnc(C(=O)[C@@H]2CCc3cc(Oc4ccccc4)ccc3C2)o1`, with 59 nM.
